Data on 44 molecules can be found in ChEMBL document CHEMBL1151452, “Novel trypanocidal analogs of 5'-(methylthio)-adenosine” (Antimicrob Agents Chemother, 2008).

Calls of active or inactive are those of the source. The rule behind the calls is not given here.

Experiment [1] deals with Trypanosoma brucei brucei. The experiment is described as follows: Antitrypanosomal activity against bloodstream form of Trypanosoma brucei brucei LAB 110 EATRO after 48 hrs by Z1 zoulter counter. It counts as functional, organism-based. The settings on record: for IC50: Trypanosoma brucei, LAB 110 EATRO, 48 h. In a few lines:
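Bloodstream forms were grown axenically in HMI-18 (IMDM with 1 μM hypoxanthine and 20% horse serum). Compounds were dissolved in water or DMSO, with final DMSO ≤0.3%. […] Parasites were counted by Coulter counter.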

Experiment [2] deals with Trypanosoma brucei brucei. Description: Activity at bloodstream Trypanosoma brucei brucei 5'-deoxy-5'-(methylthio)-adenosine phosphorylase by spectrophotometry in presence of 50 mM PO4- relative to control. The settings on record: LAB 110 EATRO. Summed up: (§1)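 Enzyme was a cell-free extract of bloodstream trypanosomes harvested from rats. It was prepared by freeze-thawing three times in dry ice-methanol, spinning at 5,000 × g for 10 min, and dialysing 1 h (0.05 M Tris-HCl, 0.1 mM EDTA, 1 mM 2-mercaptoethanol, pH 7.4) to remove phosphate. The mix held 0 or 50 mM potassium phosphate pH 7.4, xanthine oxidase and 25–500 μM substrate. Adenine-derived 2,8-dihydroxyadenine was read at 305 nm over 1 h at 37°C. Activity is expressed relative to MTA.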

The test system of experiment [3] is Trypanosoma brucei brucei. Description: Activity at bloodstream Trypanosoma brucei brucei 5'-deoxy-5'-(methylthio)-adenosine phosphorylase by spectrophotometry relative to control. Further details: concentration or dose not given beside the values. As to conditions: LAB 110 EATRO. In a few lines:
as §1

For experiment [4], the species on record is Mus musculus. Description: Activity at mouse liver 5'-deoxy-5'-(methylthio)-adenosine phosphorylase. Also noted: concentration or dose not given beside the values.
Experiment [5] deals with Trypanosoma brucei rhodesiense. Description: Growth stimulation of pentamidine and melarsoprol-resistant bloodstream form of Trypanosoma brucei rhodesiense isolate KETRI 243 at 100 uM after 48 hrs by Z1 zoulter counter.
In experiment [6] the test system is Trypanosoma brucei brucei. Description: Growth stimulation of diamidine and melarsoprol-resistant bloodstream form of Trypanosoma brucei brucei isolate KETRI 243-As10-3 at 100 uM after 48 hrs by Z1 zoulter counter. It counts as functional, organism-based.

As usually defined, the IC50 is the concentration that inhibits the measured activity by half. For `CC(=O)OCCSC[C@H]1O[C@@H](n2cnc3c(C)ncnc32)[C@H](OC(C)=O)[C@@H]1OC(C)=O`, in experiment [1], the concentration for half-maximal inhibition (IC50) was determined as 9.3 µM.
In experiment [1], `Nc1nc(F)nc2c1ncn2[C@@H]1O[C@H](CSCCO)[C@@H](O)[C@H]1O` yielded an IC50 of 1.9 µM. The figures for the Activity in experiment [2] and in experiment [3] were 148% and 106%, respectively.
For `Nc1ncnc2c1ncn2[C@@H]1O[C@H](CSCCCO)[C@@H](O)[C@H]1O`, half-maximal inhibition in experiment [1] (IC50) required 170 µM. Further, the Activity in experiment [2] was found to be 72.5%; in experiment [3], 27.4%.
Molecule `CC(=O)OCCSC[C@H]1O[C@@H](n2cnc3c(N)ncnc32)[C@H](OC(C)=O)[C@@H]1OC(C)=O` returned a half-inhibitory concentration (IC50) in experiment [1] of 0.32 µM.
Take `Cc1ncnc2c1ncn2[C@@H]1O[C@H](CSCCO)[C@@H](O)[C@H]1O`: the IC50 in experiment [1] was determined as 24.5 µM. The results for the Activity in experiment [2] and in experiment [3] were 2% and 25%, respectively.
In experiment [1], `CC(=O)OCCSC[C@H]1O[C@@H](n2cnc3c2ncn2ccnc32)[C@H](OC(C)=O)[C@@H]1OC(C)=O` showed a 50% inhibitory concentration (IC50) of 35 µM.
For `Nc1ncnc2c1ncn2C[C@H](O)CSCCO`, the half-maximal inhibitory concentration (IC50) in experiment [1] was found to be 60 µM.
In experiment [1], `OCCSC[C@H]1O[C@@H](n2cnc3cncnc32)[C@H](O)[C@@H]1O` displayed an IC50 of 34 µM. The results for the Activity in experiment [2] and in experiment [3] were 11% and 4%, respectively.
`CC(=O)OCCSC[C@H]1O[C@@H](n2cnc3c(N)nc(N)nc32)[C@H](OC(C)=O)[C@@H]1OC(C)=O` had a concentration for half-maximal inhibition (IC50) in experiment [1] of 12.5 µM.
Molecule `CNC[C@H]1O[C@@H](n2cnc3c(N)ncnc32)[C@H](O)[C@@H]1O` showed a 50% inhibitory concentration (IC50) in experiment [1] of more than 100 µM. In addition, the Activity in experiment [2] amounted to 4%; in experiment [3], 0%.
Molecule `OCCSC[C@H]1O[C@@H](n2cnc3c2ncn2ccnc32)[C@H](O)[C@@H]1O` returned an IC50 in experiment [1] of more than 100 µM. In addition, the Activity turned out to be 56% in experiment [2] and 62% in experiment [3].
For the molecule `CC(=O)O[C@@H]1[C@H](OC(C)=O)[C@@H](CSCCF)O[C@H]1n1cnc2c(N)ncnc21`, half-maximal inhibition in experiment [1] (IC50) required 0.83 µM.
Consider `Nc1ncnc2c1ncn2[C@H]1CC[C@@H](CSCCO)O1`, for which, in experiment [1], the IC50 was 100 µM. The Activity in experiment [2] amounted to 17%; in experiment [3], 18%.
For `COC(=O)CSC[C@H]1O[C@@H](n2cnc3c(N)ncnc32)[C@H](O)[C@@H]1O` the same measures were 130 µM, 84% and 34%.
`Nc1ncnc2c1ccn2[C@@H]1O[C@H](CSCCO)[C@@H](O)[C@H]1O` returned an IC50 in experiment [1] of 0.042 µM. Further, the Activity in experiment [2] and in experiment [3] was 0% throughout.
For `Nc1ncnc2c1ncn2[C@@H]1O[C@H](CSCCO)[C@@H](O)[C@H]1O`, in experiment [1], inhibition was half-maximal at 0.54 µM (IC50). Further, the Activity is 96% in experiment [2] and 100% in experiment [3].
In experiment [1], `CSC[C@H]1O[C@@H](n2cnc3c(N)ncnc32)[C@H](O)[C@@H]1O` [METHYLTHIOADENOSINE] displayed an IC50 of 100 µM. The Activity in experiment [4], in experiment [2] and in experiment [3] was 100% in each case.
`Nc1ncnc2c1ncn2[C@@H]1O[C@H](CSCCCF)[C@@H](O)[C@H]1O` showed an IC50 in experiment [1] of 120 µM. The Activity was determined as 64% in experiment [4], 47.5% in experiment [2] and 31.3% in experiment [3].
For `CCCSC[C@H]1O[C@@H](n2cnc3c(N)ncnc32)[C@H](O)[C@@H]1O` the same measures were 46 µM, 100%, 57.5% and 26%.
With `Nc1ncnc2c1ncn2[C@@H]1O[C@H](CSCCO)C[C@H]1O`, the IC50 in experiment [1] is 12.5 µM. Also, the Activity in experiment [2] was 39.4%; in experiment [3] it was 37.8%.
Take `CCSC[C@H]1O[C@@H](n2cnc3c(N)ncnc32)[C@H](O)[C@@H]1O`: the results for the Activity in experiment [4], in experiment [2] and in experiment [3] were 100%, 76.2% and 26.9%, respectively.
In experiment [1], `CSC[C@H]1O[C@@H](n2ccc3c(N)ncnc32)[C@H](O)[C@@H]1O` had a half-maximal inhibitory concentration (IC50) of 67 µM. Also, the Activity in experiment [2] and in experiment [3] was 0% throughout.
On to `CC(=O)OCCSC[C@H]1O[C@@H](n2cnc3cncnc32)[C@H](OC(C)=O)[C@@H]1OC(C)=O`, for which half-maximal inhibition in experiment [1] (IC50) was put at 3.65 µM.
Regarding `Nc1nc(N)c2ncn([C@@H]3O[C@H](CSCCO)[C@@H](O)[C@H]3O)c2n1`, the IC50 in experiment [1] worked out at 3.9 µM. The Activity in experiment [2] was found to be 29%; in experiment [3], 18%.
For `Nc1ncnc2c1nnn2[C@@H]1O[C@H](CSCCO)[C@@H](O)[C@H]1O`, the IC50 in experiment [1] was found to be 7 µM.
For the molecule `NCCSC[C@H]1O[C@@H](n2cnc3c(N)ncnc32)[C@H](O)[C@@H]1O`, the IC50 in experiment [1] is more than 100 µM. Further, in experiment [5], the outcome was Active.
For `CC(=O)OCCSC[C@H]1O[C@@H](n2cnc(C(N)=O)n2)[C@H](OC(C)=O)[C@@H]1OC(C)=O`, in experiment [1], half-maximal inhibition (IC50) required 26.5 µM.
In experiment [1], `CSC[C@H]1O[C@@H](n2ccc3c(NC(C)=O)ncnc32)[C@H](OC(C)=O)[C@@H]1OC(C)=O` yielded an IC50 of 46 µM.
`Nc1ncnc2c1ncn2[C@@H]1O[C@H](CSCCF)[C@@H](O)[C@H]1O`: in experiment [1], the half-maximal inhibitory concentration (IC50) was 0.2 µM. For the same molecule, the Activity was found to be 64% in experiment [4], 75.3% in experiment [2] and 29.3% in experiment [3].
With `CC(=O)OCCSC[C@H](COC(C)=O)O[C@H](COC(C)=O)n1cnc2c(N)ncnc21`, the IC50 in experiment [1] is 5.3 µM.
Molecule `OCCSC[C@H]1O[C@@H](n2cnc3c(O)ncnc32)[C@H](O)[C@@H]1O` gave a concentration for half-maximal inhibition (IC50) in experiment [1] of more than 100 µM. The Activity in experiment [2] and in experiment [3] was 0% in each case.
Consider `CC(=O)OCCSC[C@@H]1C[C@@H](OC(C)=O)[C@H](n2cnc3c(N)ncnc32)O1`, for which, in experiment [1], the half-inhibitory concentration (IC50) came to 0.64 µM.
`CC(=O)OCCSC[C@H]1O[C@@H](n2cnc3c(N)ncnc32)C[C@@H]1OC(C)=O`: inhibition in experiment [1] was half-maximal at 22 µM (IC50).
In experiment [1], `CC(=O)OCCSC[C@H]1O[C@@H](n2cnc3c(N)nc(F)nc32)[C@H](OC(C)=O)[C@@H]1OC(C)=O` had an IC50 of 2.75 µM.
With `Nc1ncnc2c1ncn2[C@H]1C[C@H](O)[C@@H](CSCCO)O1`, in experiment [1], the IC50 is more than 100 µM. Also, the Activity in experiment [2] worked out at 100%; in experiment [3] it was 81%. The outcome in experiment [6] was Active.
With `Nc1ncnc2c1ncn2C[C@@H](O)CSCCO`, in experiment [1], the IC50 was more than 100 µM.
In experiment [1], `CC(=O)OCCSC[C@H]1O[C@@H](n2cnc3c(F)ncnc32)[C@H](OC(C)=O)[C@@H]1OC(C)=O` showed an IC50 of more than 100 µM.
With `CC(=O)OCCSC[C@H]1O[C@@H](n2ccc3c(N)ncnc32)[C@H](OC(C)=O)[C@@H]1OC(C)=O`, in experiment [1], the IC50 amounted to 0.145 µM.
`NC(=O)c1ncn([C@@H]2O[C@H](CSCCO)[C@@H](O)[C@H]2O)n1`: the “inhibition (INH)” value in experiment [1] was found to be 9%. Moreover, the result in experiment [5] was Active. Besides, the Activity in experiment [2] amounted to 61%; in experiment [3], 70%.
For `Nc1ncnc2c1ncn2COCCSCCO`, half-maximal inhibition in experiment [1] (IC50) was put at 64 µM. In addition, the figures for the Activity in experiment [2] and in experiment [3] were 56% and 78%, respectively.
For the molecule `OCCSC[C@H]1O[C@@H](n2cnc3c(F)ncnc32)[C@H](O)[C@@H]1O`, the concentration for half-maximal inhibition (IC50) in experiment [1] is more than 100 µM. Moreover, the Activity in experiment [2] came out at 42%; in experiment [3], 60%.
Molecule `NCCCSC[C@H]1O[C@@H](n2cnc3c(N)ncnc32)[C@H](O)[C@@H]1O` showed a concentration for half-maximal inhibition (IC50) in experiment [1] of more than 100 µM. Besides, the Activity in experiment [2] amounted to 46%; in experiment [3] it was 60%.
For `Nc1ncnc2c([C@@H]3N[C@H](CSCCO)[C@@H](O)[C@H]3O)c[nH]c12`, the half-inhibitory concentration (IC50) in experiment [1] is more than 10 µM.
As to `Nc1ncnc2c1ncn2[C@@H](CO)O[C@@H](CO)CSCCO`, the IC50 in experiment [1] was determined as 14 µM. In addition, the Activity in experiment [2] amounted to 44%; in experiment [3] it was 0%.
